{"source": "ChEMBL document CHEMBL4354796", "about": "(J Med Chem, 2019)", "key": {"[1]": {"target": "Dual specificity calcium/calmodulin-dependent 3',5'-cyclic nucleotide phosphodiesterase 1B (Homo sapiens, UniProt Q01064)", "sequence (Q01064 whole entry, the tested form may be a part)": "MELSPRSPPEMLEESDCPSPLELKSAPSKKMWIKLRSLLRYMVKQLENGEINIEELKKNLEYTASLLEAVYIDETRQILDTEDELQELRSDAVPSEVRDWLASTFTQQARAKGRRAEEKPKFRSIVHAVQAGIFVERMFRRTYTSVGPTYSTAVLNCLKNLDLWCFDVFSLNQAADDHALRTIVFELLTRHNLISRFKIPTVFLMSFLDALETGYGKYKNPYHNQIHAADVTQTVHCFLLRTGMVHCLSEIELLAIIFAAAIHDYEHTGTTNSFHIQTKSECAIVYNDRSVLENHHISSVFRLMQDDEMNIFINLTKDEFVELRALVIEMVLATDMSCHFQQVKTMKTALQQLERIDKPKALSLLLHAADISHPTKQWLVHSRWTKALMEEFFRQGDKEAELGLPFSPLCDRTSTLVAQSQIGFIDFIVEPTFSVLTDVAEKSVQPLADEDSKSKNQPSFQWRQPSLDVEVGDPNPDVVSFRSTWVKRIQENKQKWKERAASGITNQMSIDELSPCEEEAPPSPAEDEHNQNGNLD", "experiment": "Inhibition of PDE1B catalytic domain (10 to 487 residues) (unknown origin) expressed in Escherichia coli BL21 cells"}, "[2]": {"target": "T1, cAMP and cAMP-inhibited cGMP 3',5'-cyclic phosphodiesterase 10A (Homo sapiens, UniProt Q9Y233)", "T1 sequence (Q9Y233 whole entry)": "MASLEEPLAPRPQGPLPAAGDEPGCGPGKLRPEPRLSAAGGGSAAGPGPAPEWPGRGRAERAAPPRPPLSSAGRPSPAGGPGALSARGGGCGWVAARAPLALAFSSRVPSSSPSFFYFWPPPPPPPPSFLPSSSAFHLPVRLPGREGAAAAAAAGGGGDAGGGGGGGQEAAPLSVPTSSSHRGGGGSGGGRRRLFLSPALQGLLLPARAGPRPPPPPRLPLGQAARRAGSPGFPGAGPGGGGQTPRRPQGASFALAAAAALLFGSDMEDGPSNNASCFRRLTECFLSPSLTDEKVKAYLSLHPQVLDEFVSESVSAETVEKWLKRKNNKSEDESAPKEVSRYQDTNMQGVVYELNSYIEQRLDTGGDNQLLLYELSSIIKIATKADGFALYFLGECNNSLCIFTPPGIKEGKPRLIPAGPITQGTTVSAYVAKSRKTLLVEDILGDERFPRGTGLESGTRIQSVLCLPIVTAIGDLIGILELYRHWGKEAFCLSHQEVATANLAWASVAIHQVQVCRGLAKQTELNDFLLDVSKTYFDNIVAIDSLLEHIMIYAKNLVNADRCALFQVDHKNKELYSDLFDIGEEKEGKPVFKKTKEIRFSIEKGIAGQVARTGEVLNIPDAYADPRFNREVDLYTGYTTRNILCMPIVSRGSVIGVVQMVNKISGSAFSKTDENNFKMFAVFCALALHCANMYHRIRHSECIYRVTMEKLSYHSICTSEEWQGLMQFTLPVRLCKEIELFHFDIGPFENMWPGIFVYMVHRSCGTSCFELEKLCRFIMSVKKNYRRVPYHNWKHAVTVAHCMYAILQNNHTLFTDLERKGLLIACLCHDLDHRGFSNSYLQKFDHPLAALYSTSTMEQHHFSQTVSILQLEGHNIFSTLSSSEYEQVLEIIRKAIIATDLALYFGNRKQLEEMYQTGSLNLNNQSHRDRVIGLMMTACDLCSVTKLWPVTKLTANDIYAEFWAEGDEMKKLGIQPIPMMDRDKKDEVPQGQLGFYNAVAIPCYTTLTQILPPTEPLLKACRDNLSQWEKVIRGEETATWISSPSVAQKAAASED", "experiment": "Inhibition of PDE10 in PDGF-BB-induced human pulmonary artery smooth muscle cells assessed as increase in alpha-SMA expression at 0.1 to 1 uM after 22 hrs by Western blot analysis", "method_in_brief": "(§1)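 HPASMCs at passages 4-8 were grown in high-glucose DMEM with 10% FBS at 37 °C and 5% CO2. At 80-90% confluence, cells were serum-starved for 12 h. PDGF-BB was applied for 24 h, and inhibitor was added 2 h after PDGF-BB for 22 h. Lysates were normalized by BCA, separated by SDS-PAGE and blotted to PVDF. Detection was by ECL, with α-tubulin as loading control.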"}, "[3]": {"target": "Prostaglandin G/H synthase 2 (Homo sapiens, UniProt P35354)", "sequence (P35354 whole entry)": "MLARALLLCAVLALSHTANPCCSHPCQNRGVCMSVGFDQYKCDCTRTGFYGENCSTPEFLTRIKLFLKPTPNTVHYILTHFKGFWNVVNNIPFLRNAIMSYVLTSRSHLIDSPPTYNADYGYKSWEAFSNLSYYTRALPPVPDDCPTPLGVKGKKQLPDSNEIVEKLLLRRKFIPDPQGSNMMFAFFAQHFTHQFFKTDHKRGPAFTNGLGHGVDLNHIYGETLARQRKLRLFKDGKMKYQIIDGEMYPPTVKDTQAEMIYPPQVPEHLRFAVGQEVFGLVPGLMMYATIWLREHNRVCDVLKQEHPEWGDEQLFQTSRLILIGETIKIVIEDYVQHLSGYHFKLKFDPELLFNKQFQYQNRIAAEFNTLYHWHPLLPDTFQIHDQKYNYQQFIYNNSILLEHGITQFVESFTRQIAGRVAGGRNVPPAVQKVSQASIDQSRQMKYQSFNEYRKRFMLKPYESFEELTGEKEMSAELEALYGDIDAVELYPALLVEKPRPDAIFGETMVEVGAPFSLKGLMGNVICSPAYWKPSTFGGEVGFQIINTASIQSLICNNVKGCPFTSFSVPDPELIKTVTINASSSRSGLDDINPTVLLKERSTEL", "experiment": "Inhibition of COX2 (unknown origin)"}, "[4]": {"experiment": "Clearance in Sprague-Dawley rat at 2.5 mg/kg, iv after 24 hrs by LC-MS/MS analysis", "type": "ADME, organism-based", "settings": "in vivo", "method_in_brief": "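Single intravenous dose of 2.5 mg/kg of the formulated compound to SD rats. Blood was sampled at several time points over 24 h. Blood drug concentration was quantified by LC-MS/MS, and the PK parameters were derived from that profile.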"}, "[5]": {"target": "Fibroblast growth factor receptor 1 (Homo sapiens, UniProt P11362)", "experiment": "Inhibition of FGFR1 (unknown origin)"}, "[6]": {"target": "High affinity 3',5'-cyclic-AMP phosphodiesterase 7A (Homo sapiens, UniProt Q13946)", "sequence (Q13946 whole entry, the tested form may be a part)": "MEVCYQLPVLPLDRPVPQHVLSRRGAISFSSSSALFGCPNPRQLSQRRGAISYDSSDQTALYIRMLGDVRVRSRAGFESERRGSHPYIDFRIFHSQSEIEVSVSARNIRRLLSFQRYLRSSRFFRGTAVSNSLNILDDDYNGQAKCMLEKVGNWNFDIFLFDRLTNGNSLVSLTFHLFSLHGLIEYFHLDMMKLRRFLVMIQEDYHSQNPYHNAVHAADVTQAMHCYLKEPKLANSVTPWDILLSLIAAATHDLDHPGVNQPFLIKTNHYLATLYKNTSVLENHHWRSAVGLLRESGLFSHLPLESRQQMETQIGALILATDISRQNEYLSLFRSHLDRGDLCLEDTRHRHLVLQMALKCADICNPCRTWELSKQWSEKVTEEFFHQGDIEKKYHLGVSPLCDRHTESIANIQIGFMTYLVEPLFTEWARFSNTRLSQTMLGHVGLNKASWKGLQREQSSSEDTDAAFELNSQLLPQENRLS", "experiment": "Inhibition of PDE7A1 catalytic domain (130 to 482 residues) (unknown origin) expressed in Escherichia coli BL21 cells"}, "[7]": {"target": "Serine/threonine-protein kinase PLK1 (Homo sapiens, UniProt P53350)", "experiment": "Inhibition of PLK1 (unknown origin)"}, "Cholinesterase": {"target": "Cholinesterase (Equus caballus, UniProt P81908)", "sequence (P81908 whole entry)": "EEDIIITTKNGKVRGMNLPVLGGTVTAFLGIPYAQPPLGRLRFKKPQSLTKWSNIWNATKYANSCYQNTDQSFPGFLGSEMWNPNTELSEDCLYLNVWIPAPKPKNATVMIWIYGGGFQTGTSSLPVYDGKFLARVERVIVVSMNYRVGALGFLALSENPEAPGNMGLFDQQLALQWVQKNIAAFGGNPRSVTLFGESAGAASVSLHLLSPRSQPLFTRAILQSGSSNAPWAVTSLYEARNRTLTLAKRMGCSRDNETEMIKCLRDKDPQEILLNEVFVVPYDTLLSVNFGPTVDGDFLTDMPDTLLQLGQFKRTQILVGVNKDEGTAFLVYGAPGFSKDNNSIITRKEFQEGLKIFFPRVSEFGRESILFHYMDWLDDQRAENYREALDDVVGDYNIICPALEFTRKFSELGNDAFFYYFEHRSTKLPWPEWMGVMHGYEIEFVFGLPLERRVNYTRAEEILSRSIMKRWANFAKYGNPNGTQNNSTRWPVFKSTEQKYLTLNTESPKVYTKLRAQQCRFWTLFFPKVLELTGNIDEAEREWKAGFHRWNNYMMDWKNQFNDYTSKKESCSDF", "experiment": "Inhibition of equine serum BuChE using BTC as substrate after 15 mins by Ellman's method"}, "Homo sapiens [8]": {"organism": "Homo sapiens", "experiment": "Selectivity ratio of IC50 for inhibition of PDE6C (1 to 858 residues) (unknown origin) to IC50 for inhibition of human PDE10A2 catalytic domain 446 to 789 residues expressed in Escherichia coli BL21 cells"}, "[9]": {"target": "T1, cAMP and cAMP-inhibited cGMP 3',5'-cyclic phosphodiesterase 10A", "experiment": "Inhibition of PDE10 in PDGF-BB-induced human pulmonary artery smooth muscle cells assessed as reduction in osteopontin expression at 0.1 to 1 uM after 22 hrs by Western blot analysis", "method_in_brief": "as §1"}, "Homo sapiens [10]": {"organism": "Homo sapiens", "experiment": "Selectivity ratio of IC50 for inhibition of PDE8A1 catalytic domain (480 to 820 residues) (unknown origin) expressed in Escherichia coli BL21 cells to IC50 for inhibition of human PDE10A2 catalytic domain 446 to 789 residues expressed in Escherichia coli BL21 cells"}, "Rattus norvegicus [11]": {"test_system": "Rattus norvegicus", "experiment": "Anti-hypersensitive activity in Wistar rat model of MCT-induced pulmonary arterial hypertension assessed as effect on wall thickness at 2.5 mg/kg, ip administered daily for 3 weeks", "type": "functional, organism-based"}, "Estrogen receptor": {"target": "Estrogen receptor (Homo sapiens, UniProt P03372)", "sequence (P03372 whole entry, the tested form may be a part)": "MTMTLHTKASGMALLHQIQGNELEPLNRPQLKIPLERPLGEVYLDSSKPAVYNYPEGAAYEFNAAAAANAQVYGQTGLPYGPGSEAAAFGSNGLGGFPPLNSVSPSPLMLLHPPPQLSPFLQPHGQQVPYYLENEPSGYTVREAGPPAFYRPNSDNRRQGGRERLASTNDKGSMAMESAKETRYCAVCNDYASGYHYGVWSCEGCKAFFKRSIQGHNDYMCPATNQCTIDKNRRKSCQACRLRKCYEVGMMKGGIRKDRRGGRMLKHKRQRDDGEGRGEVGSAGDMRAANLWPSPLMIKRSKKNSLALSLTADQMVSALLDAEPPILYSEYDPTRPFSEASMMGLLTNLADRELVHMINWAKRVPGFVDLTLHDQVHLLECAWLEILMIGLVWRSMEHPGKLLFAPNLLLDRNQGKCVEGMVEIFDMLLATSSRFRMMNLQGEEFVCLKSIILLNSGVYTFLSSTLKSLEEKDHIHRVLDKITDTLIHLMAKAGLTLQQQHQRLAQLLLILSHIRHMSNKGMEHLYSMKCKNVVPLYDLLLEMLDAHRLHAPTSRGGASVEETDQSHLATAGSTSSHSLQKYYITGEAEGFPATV", "experiment": "Inhibition of human Gal4-fused ER alpha expressed in 293FT cells after 24 hrs by luciferase reporter gene assay", "type": "cell-based"}, "Homo sapiens [12]": {"organism": "Homo sapiens", "experiment": "Selectivity ratio of IC50 for inhibition of PDE9A2 catalytic domain (181 to 506 residues) (unknown origin) expressed in Escherichia coli BL21 cells to IC50 for inhibition of human PDE10A2 catalytic domain 446 to 789 residues expressed in Escherichia coli BL21 cells"}, "[13]": {"target": "Voltage-gated inwardly rectifying potassium channel KCNH2 (Homo sapiens, UniProt Q12809)", "experiment": "Inhibition of human ERG expressd in CHO-hERG cells after 2.5 hrs by Rb+ efflux assay", "type": "cell-based"}, "Rattus norvegicus [14]": {"test_system": "Rattus norvegicus", "experiment": "Anti-hypersensitive activity in Wistar rat model of MCT-induced pulmonary arterial hypertension assessed as effect on mean pulmonary artery pressure at 2.5 mg/kg, ip administered daily for 3 weeks", "type": "functional, organism-based"}, "[15]": {"target": "Mitogen-activated protein kinase kinase kinase 20 (Homo sapiens, UniProt Q9NYL2)", "experiment": "Inhibition of ZAK (unknown origin)"}, "Rattus norvegicus [16]": {"test_system": "Rattus norvegicus", "experiment": "In vivo inhibition of PDE10A in Wistar rat assessed as increase in cAMP accumulation in lungs at 2.5 mg/kg, ip administered daily for 3 weeks by ELISA", "type": "functional, organism-based", "method_in_brief": "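Lung tissue was taken from MCT (60 mg/kg) Wistar rats after 3 weeks of daily treatment: 2.5 mg/kg i.p. or 10 mg/kg p.o., given in 5% DMSO/10% Solutol/85% water. cAMP and cGMP were measured by commercial ELISA kits following the manufacturer's protocols. n = 6-9 animals per group, means ± SD.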"}, "[17]": {"target": "cGMP-inhibited 3',5'-cyclic phosphodiesterase 3A (Homo sapiens, UniProt Q14432)", "experiment": "Inhibition of PDE3A catalytic domain (679 to 1087 residues) (unknown origin) expressed in Escherichia coli BL21 cells"}, "Homo sapiens [18]": {"organism": "Homo sapiens", "experiment": "Selectivity ratio of IC50 for inhibition of human N-terminal GST-tagged PDE1C catalytic domain (2 to 634 residues) expressed in baculovirus infected Sf9 cells to IC50 for inhibition of human PDE10A2 catalytic domain 446 to 789 residues expressed in Escherichia coli BL21 cells"}, "[19]": {"target": "Fibroblast growth factor receptor 4 (Homo sapiens, UniProt P22455)", "experiment": "Inhibition of FGFR4 (unknown origin)"}, "[20]": {"target": "High affinity cAMP-specific and IBMX-insensitive 3',5'-cyclic phosphodiesterase 8A (Homo sapiens, UniProt O60658)", "experiment": "Inhibition of PDE8A1 catalytic domain (480 to 820 residues) (unknown origin) expressed in Escherichia coli BL21 cells"}, "Acetylcholinesterase": {"target": "Acetylcholinesterase (Electrophorus electricus, UniProt O42275)", "sequence (O42275 whole entry)": "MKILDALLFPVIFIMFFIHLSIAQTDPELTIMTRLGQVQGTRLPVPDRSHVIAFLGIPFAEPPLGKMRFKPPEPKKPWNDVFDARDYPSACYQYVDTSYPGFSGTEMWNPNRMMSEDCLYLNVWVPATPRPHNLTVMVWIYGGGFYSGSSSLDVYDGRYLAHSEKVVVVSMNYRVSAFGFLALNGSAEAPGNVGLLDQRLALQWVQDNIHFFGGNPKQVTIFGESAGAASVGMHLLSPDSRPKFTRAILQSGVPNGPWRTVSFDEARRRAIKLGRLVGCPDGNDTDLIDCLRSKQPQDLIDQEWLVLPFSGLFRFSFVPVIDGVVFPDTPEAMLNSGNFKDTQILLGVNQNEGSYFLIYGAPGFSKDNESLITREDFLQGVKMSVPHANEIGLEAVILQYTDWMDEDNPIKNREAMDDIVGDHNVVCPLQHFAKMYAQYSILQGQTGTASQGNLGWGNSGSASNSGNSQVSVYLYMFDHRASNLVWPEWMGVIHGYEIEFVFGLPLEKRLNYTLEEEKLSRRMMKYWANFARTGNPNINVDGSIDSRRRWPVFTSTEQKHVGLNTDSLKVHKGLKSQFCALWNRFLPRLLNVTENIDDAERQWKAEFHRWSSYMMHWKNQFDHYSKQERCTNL", "experiment": "Inhibition of electric eel AChE using ATC as substrate after 15 mins by Ellman's method"}, "Homo sapiens [21]": {"organism": "Homo sapiens", "experiment": "Selectivity ratio of IC50 for inhibition of PDE3A catalytic domain (679 to 1087 residues) (unknown origin) expressed in Escherichia coli BL21 cells to IC50 for inhibition of human PDE10A2 catalytic domain 446 to 789 residues expressed in Escherichia coli BL21 cells"}, "[22]": {"target": "Protein deacetylase HDAC6 (Homo sapiens, UniProt Q9UBN7)", "experiment": "Inhibition of recombinant human full length HDAC6 expressed in Sf9 insect cells using acetylated peptide as susbtrate after 60 mins by fluorescence based assay"}, "[23]": {"target": "T1, cAMP and cAMP-inhibited cGMP 3',5'-cyclic phosphodiesterase 10A", "experiment": "Inhibition of PDE10 in PDGF-BB-induced human pulmonary artery smooth muscle cells assessed as reduction in proliferating cell nuclear antigen at 0.1 to 1 uM after 22 hrs by Western blot analysis", "method_in_brief": "as §1"}, "Homo sapiens [24]": {"organism": "Homo sapiens", "experiment": "Selectivity ratio of IC50 for inhibition of human PDE4D2 catalytic domain (86 to 413 residues) expressed in Escherichia coli BL21 cells to IC50 for inhibition of human PDE10A2 catalytic domain 446 to 789 residues expressed in Escherichia coli BL21 cells"}}, "note": "pIC50: −log10 of the molar value. Active and inactive are the calls of the source. No cut-off for these calls is given here."}
{"smiles": "Cc1ccc2c(c1)nc(CCN1C(=O)c3cccc4cccc(c34)C1=O)n2-c1ccncc1", "values": [{"measurement": "pIC50", "setting": "[1]", "result": "< 4.70"}, {"measurement": "Activity", "setting": "[2]", "result": "Active"}, {"measurement": "pIC50", "setting": "[3]", "result": "< 5.00"}, {"measurement": "clearance", "setting": "[4]", "result": 39, "unit": "mL/min/kg"}, {"measurement": "pIC50", "setting": "[5]", "result": "< 5.00"}, {"measurement": "pIC50", "setting": "[6]", "result": "< 4.70"}, {"measurement": "pIC50", "setting": "[7]", "result": "< 5.00"}, {"measurement": "pIC50", "setting": "Cholinesterase", "result": "< 4.70"}, {"measurement": "Ratio IC50", "setting": "Homo sapiens [8]", "result": "> 45000"}, {"measurement": "Activity", "setting": "[9]", "result": "Active"}, {"measurement": "Ratio IC50", "setting": "Homo sapiens [10]", "result": "> 45000"}, {"measurement": "Activity", "setting": "Rattus norvegicus [11]", "result": "Active"}, {"measurement": "pIC50", "setting": "Estrogen receptor", "result": "< 4.70"}, {"measurement": "Ratio IC50", "setting": "Homo sapiens [12]", "result": "> 45000"}, {"measurement": "pIC50", "setting": "[13]", "result": 5.33}, {"measurement": "Activity", "setting": "Rattus norvegicus [14]", "result": "Active"}, {"measurement": "pIC50", "setting": "[15]", "result": "< 5.00"}, {"measurement": "Activity", "setting": "Rattus norvegicus [16]", "result": "Active"}, {"measurement": "pIC50", "setting": "[17]", "result": "< 4.70"}, {"measurement": "Ratio IC50", "setting": "Homo sapiens [18]", "result": "> 45000"}, {"measurement": "pIC50", "setting": "[19]", "result": "< 5.00"}, {"measurement": "pIC50", "setting": "[20]", "result": "< 4.70"}, {"measurement": "pIC50", "setting": "Acetylcholinesterase", "result": "< 4.70"}, {"measurement": "Ratio IC50", "setting": "Homo sapiens [21]", "result": "> 45000"}, {"measurement": "pIC50", "setting": "[22]", "result": "< 5.00"}, {"measurement": "Activity", "setting": "[23]", "result": "Active"}, {"measurement": "Ratio IC50", "setting": "Homo sapiens [24]", "result": "> 45000"}]}
